Screening data deposited in PubChem by several laboratories.
Rows were chosen to be rich in hits. Some 6.1% of all compounds tested hit in one or more screens of this group.
Measles CPE – protection of cells from measles virus. AID 841. Measles virus-infected cells, CPE protection, absorbance. hit rate 1.5% among 140,000. protection (pct of control), % at 4 µM; in the data active means protection mostly above about 24%, no sharp cut-off; inactive means mostly below about 26%
BB579 growth dn – chemicals that inhibit yeast BB579 growth in restrictive medium (lifespan-shortening candidates); AID 804; hit rate 0.51% among 140,000; inhibition, % at 10 µM; S. cerevisiae BB579 growth, OD615, 48 h;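 active means inhibition above a set limit, 3 SD over the mean compound inhibition, cut at about 44% in these data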
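System: Saccharomyces cerevisiae DeaD strain BB579, replicative lifespan model yeast. Buffer or medium: restrictive glucose-based CSMM-D medium. Doses: one dose, 10 µM compound with 0.25% DMSO. Timing: 4 h preincubation and 48 h exposure at 30 °C. Detection: turbidity as optical density at 615 nm. Benchmarks: amphotericin B 10 µg/mL, positive.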
hDAT+cocaine – changed human dopamine transporter uptake under cocaine IC80; LLC-PK1 hDAT cells, [14C]-dopamine uptake with cocaine IC80; actives deviate in either direction; B-score at 10 µM; hit rate 1.3% among 110,000; Q01959; AID 449768;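 active means Z score or B-score, a plate-position-corrected score, falls beyond the plate's 99.7% confidence bounds, in either direction; inactive means both scores lie inside the 99.7% bounds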;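 further: scored against the spread of the other compound wells on the same plate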
Target sequence (Q01959 whole entry, looked up): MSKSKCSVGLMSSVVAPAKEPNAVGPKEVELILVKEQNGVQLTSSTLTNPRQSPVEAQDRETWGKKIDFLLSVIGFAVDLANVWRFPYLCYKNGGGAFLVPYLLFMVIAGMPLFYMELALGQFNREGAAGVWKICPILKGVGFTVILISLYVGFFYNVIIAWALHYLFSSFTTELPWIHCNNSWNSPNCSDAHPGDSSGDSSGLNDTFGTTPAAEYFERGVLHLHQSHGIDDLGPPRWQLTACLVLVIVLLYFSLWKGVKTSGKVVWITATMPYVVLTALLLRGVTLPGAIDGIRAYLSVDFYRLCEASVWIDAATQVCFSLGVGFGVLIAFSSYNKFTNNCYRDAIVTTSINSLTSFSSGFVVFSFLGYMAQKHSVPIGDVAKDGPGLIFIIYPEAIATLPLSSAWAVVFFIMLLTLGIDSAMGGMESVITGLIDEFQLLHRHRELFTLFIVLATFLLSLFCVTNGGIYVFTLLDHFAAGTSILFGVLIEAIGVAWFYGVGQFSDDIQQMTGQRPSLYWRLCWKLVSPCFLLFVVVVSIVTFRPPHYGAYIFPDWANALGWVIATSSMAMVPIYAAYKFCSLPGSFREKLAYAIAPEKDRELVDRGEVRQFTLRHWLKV
Yeast lifespan up – yeast lifespan extension; inhibition of the nicotinamide effect, % at 10 µM; S. cerevisiae growth with nicotinamide, OD615; deaD strain in restrictive glucose medium; hit rate 0.68% among 130,000; AID 775;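 active means inhibition above a set limit, placed 3 SD over the median of all compounds, cut at about 26% in these data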;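 further: 0% = nicotinamide-treated wells and 100% = cells grown without nicotinamide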
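Test system – modified budding yeast, DeaD strain · Compound – single dose 10 µM compound, 0.25% DMSO · Times – culture preincubation 4 h, compound exposure 48 h, both 30 °C · Detection – optical density (absorbance) at 615 nm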
WT yeast gro inh – growth inhibition of WT yeast, mitochondrial fusion screen; mitochondrial fusion phenotypic screen, WT strain; hit rate 2.1% among 190,000; AID 1362; inhibition, % at 10 µM; in the data active means inhibition above about 58%; tested in S. cerevisiae
RAM network inh – inhibitors of the yeast RAM network. inhibition, % at 50 µM. S. cerevisiae dse1pr::URA3 reporter, 5-FOA growth OD615, 2 d; analog-sensitive cbk1-as2 kinase mutant strain. AID 868. hit rate 1.8% among 190,000;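 active means inhibition above a set limit, 3 SD over mean compound inhibition, cut at about 8.4% in these data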;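 further: 0% = DMSO-only wells with no growth and 100% = 10 µM 1-NA-PP1 full growth; inhibition rescues growth on 5-FOA so higher OD means more RAM inhibition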
* marks the source's active call; other numbers are inactive results.

What do the screens show for `Cc1onc(-c2c(F)cccc2Cl)c1C(=O)OCN1C(=O)c2ccccc2C1=O`?
Measles CPE: 4.5; BB579 growth dn: -14.5; hDAT+cocaine: 0.632; Yeast lifespan up: -17.5; WT yeast gro inh: -4.9; RAM network inh: 0.7

What do the screens show for `N=c1c2c(n(Cc3ccc(Cl)c(Cl)c3)c3c1CCC3)CCCC2`?
Measles CPE: 5.5; BB579 growth dn: -21.3; hDAT+cocaine: -1.15; Yeast lifespan up: 1.6; WT yeast gro inh: 71.8*; RAM network inh: 1.3

How did Cc1cc(N2CCN(C(c3ccccc3)c3ccc(Cl)cc3)CC2)n2ncnc2n1 (stereo not given) do in these assays?
Measles CPE: 4.6; BB579 growth dn: -19.6; Yeast lifespan up: -0.9; WT yeast gro inh: 74.5*; RAM network inh: 0.9

Results for N=c1oc2ccc3ccccc3c2cc1-c1nnc2n1CCCCC2 ?
Measles CPE: 0.4; BB579 growth dn: -26.7; hDAT+cocaine: 3.41*; Yeast lifespan up: -14.2; WT yeast gro inh: 8.4; RAM network inh: 0.7

What do the screens show for `FC(F)(F)c1cc(-c2ccccc2)nc(NCc2cccs2)n1`?
Measles CPE: 15.9; BB579 growth dn: -51.1; Yeast lifespan up: -5.2; WT yeast gro inh: 70.2*; RAM network inh: 1.3

Results for Cc1[nH]c2ccccc2c1C(=O)COC(=O)c1c(-c2c(F)cccc2Cl)noc1C ?
Measles CPE: 6.2; BB579 growth dn: -5.2; Yeast lifespan up: -1.9; WT yeast gro inh: 85.3*; RAM network inh: 4.4

Results for COc1cc(C)c(Br)cc1S(=O)(=O)N1CCCC1 ?
Measles CPE: 30.2*; BB579 growth dn: 11.1; hDAT+cocaine: 0.978; Yeast lifespan up: -2.9; WT yeast gro inh: -2.6; RAM network inh: 0.3

How did Cc1ccc(/C=C2\Oc3cc(OC(=O)N4CCOCC4)ccc3C2=O)cc1 do in these assays?
Measles CPE: 10.8; BB579 growth dn: -29.1; Yeast lifespan up: -4.1; WT yeast gro inh: 12.4; RAM network inh: 6.5

Results for CS(=O)(=O)N(CC(=O)NCc1ccc2c(c1)OCO2)c1ccc(Cl)cc1 ?
Measles CPE: 3.6; BB579 growth dn: 0.7; Yeast lifespan up: -19.7; WT yeast gro inh: 79.7*; RAM network inh: -0.1

What do the screens show for `CCCOc1ccc(OCCn2nc(C(=O)O)c3ccccc3c2=O)cc1`?
WT yeast gro inh: -27.0; RAM network inh: 9.6*

What do the screens show for `CSc1ccc(C(=O)C2CCCN(Cc3cccn3-c3cccnc3)C2)cc1` (stereo not given)?
WT yeast gro inh: 6.5; RAM network inh: 0.8

What do the screens show for `COc1ccc(CNC(=O)COC(=O)Cc2ccc(Cl)cc2Cl)cc1`?
Measles CPE: 10.4; BB579 growth dn: -28.1; Yeast lifespan up: -2.7; WT yeast gro inh: -3.5; RAM network inh: 11.3*

Results for Cc1ccc(NC(=S)N2CCN(c3ncccn3)CC2)c(C)c1 ?
Measles CPE: 26.9; BB579 growth dn: 3.6; Yeast lifespan up: -2.0; WT yeast gro inh: -3.9; RAM network inh: 0.4

What do the screens show for `Cc1ccc(OCCn2c(NC(=O)c3ccco3)nc3ccccc32)cc1`?
Measles CPE: 11.0; BB579 growth dn: -44.7; hDAT+cocaine: 0.00366; Yeast lifespan up: -2.9; WT yeast gro inh: -1.9; RAM network inh: 3.8

Results for Cc1ccc(-c2noc(C3CCCN(C(=O)c4ccc(F)cc4F)C3)n2)cc1 (stereo not given) ?
Measles CPE: 12.9; BB579 growth dn: -34.0; hDAT+cocaine: 0.015; Yeast lifespan up: -3.2; WT yeast gro inh: 7.4; RAM network inh: 0.5

What do the screens show for `Cc1oc(-c2cc(F)cc(F)c2)nc1CN1CCSCC1`?
WT yeast gro inh: -12.3; RAM network inh: 2.2

How did O=C(Nc1nc(-c2cccs2)c(C(=O)C(F)(F)F)s1)c1ccco1 do in these assays?
WT yeast gro inh: -19.8; RAM network inh: 2.4

What do the screens show for `Cc1ccc(Sc2nc3ccc(C)cn3c(=O)c2/C=N/O)cc1`?
WT yeast gro inh: 11.7; RAM network inh: 3.9

Results for O=C(CCSc1nnc(-c2ccncc2)o1)Nc1cccc(Cl)c1 ?
WT yeast gro inh: 0.9; RAM network inh: 3.6

What do the screens show for `CC(=O)Nc1nnc(COc2ccccc2)s1`?
WT yeast gro inh: -14.4; RAM network inh: -0.4

What do the screens show for `CCOC(=O)NC1(C(F)(F)F)C(=O)NC(C)=C1C(=O)OC` (stereo not given)?
Measles CPE: 16.1; BB579 growth dn: -17.6; hDAT+cocaine: -0.706; Yeast lifespan up: -10.1; WT yeast gro inh: -15.9; RAM network inh: 0.8

What do the screens show for `CCCCOc1ccc2c(C)cc(=O)oc2c1OCCCC`?
Measles CPE: 8.6; BB579 growth dn: 0.8; hDAT+cocaine: 0.125; WT yeast gro inh: 10.7; RAM network inh: 8.8*

Results for CC1=CSC2=NC(=O)/C(=C\c3cccn3-c3ccccc3)C(=N)N12 ?
Measles CPE: 5.0; BB579 growth dn: -5.9; Yeast lifespan up: -0.8; WT yeast gro inh: 5.3; RAM network inh: 6.6

Results for COc1ccc(C2CC(c3ccccc3)=NN2C(=O)c2cccs2)cc1 (stereo not given) ?
Measles CPE: 2.9; BB579 growth dn: -19.0; hDAT+cocaine: -0.0259; Yeast lifespan up: -4.3; WT yeast gro inh: 77.8*; RAM network inh: 2.4

Results for COC(=O)/C(=C\Nc1ccc(Cl)c2ccccc12)c1ncc(C(F)(F)F)cc1Cl ?
Measles CPE: 21.8; BB579 growth dn: -39.6; hDAT+cocaine: 0.439; Yeast lifespan up: -6.5; WT yeast gro inh: 14.8; RAM network inh: 2.5

How did OC1(c2ccccc2F)CCN(Cc2nnnn2CCc2ccccc2)CC1 do in these assays?
Measles CPE: 2.0; BB579 growth dn: -32.1; hDAT+cocaine: 0.737; Yeast lifespan up: -2.4; WT yeast gro inh: 19.5; RAM network inh: 1.6

How did COc1cccc(N2C(=O)CC(N3CCN(C(=O)c4ccco4)CC3)C2=O)c1 (stereo not given) do in these assays?
Measles CPE: 73.5*; BB579 growth dn: -14.7; hDAT+cocaine: -2.09; Yeast lifespan up: -8.0; WT yeast gro inh: -1.4; RAM network inh: 1.3

How did C=C(C)COc1ccc(-c2[nH]ncc2-c2ccccc2)c(O)c1 do in these assays?
Measles CPE: 39.2; BB579 growth dn: 88.4*; hDAT+cocaine: 0.837; Yeast lifespan up: -16.8; WT yeast gro inh: 70.5*; RAM network inh: -1.2

How did O=C(CCCSc1ccccc1)Nc1nc(-c2ccccn2)cs1 do in these assays?
Measles CPE: 14.2; BB579 growth dn: 56.8*; hDAT+cocaine: 0.0626; Yeast lifespan up: -4.5; WT yeast gro inh: 68.8*; RAM network inh: 1.3

How did CSc1ccccc1NC(=O)Cn1nnc(-c2ccc(S(C)(=O)=O)cc2)n1 do in these assays?
WT yeast gro inh: 2.7; RAM network inh: 1.5

What do the screens show for `CCCCC(=O)Nc1ccc(C(=O)NNC(=S)NC(=O)c2cccs2)cc1`?
Measles CPE: 10.3; BB579 growth dn: -23.2; Yeast lifespan up: 35.7*; WT yeast gro inh: -15.6; RAM network inh: 0.0

What do the screens show for `Cc1ccc(NC(=O)CCC(=O)OCC(=O)c2ccc(-c3ccccc3)cc2)cc1`?
Measles CPE: 6.7; BB579 growth dn: 14.9; hDAT+cocaine: -0.711; Yeast lifespan up: -4.7; WT yeast gro inh: -20.3; RAM network inh: 1.6

What do the screens show for `O=C(CN1C(=O)CC(c2ccccc2)S(=O)(=O)c2ccccc21)N1CCOCC1` (stereo not given)?
WT yeast gro inh: 3.4; RAM network inh: 0.4

How did CC(=O)CC(=O)Nc1ccccc1NC(C)=O do in these assays?
Measles CPE: 12.6; BB579 growth dn: -41.6; hDAT+cocaine: 0.592; Yeast lifespan up: -7.7; WT yeast gro inh: -1.7; RAM network inh: 0.0
